Experimental data: ChEMBL document CHEMBL6074625, “Thiazolidine-2,4-dione hybrids as dual alpha-amylase and alpha-glucosidase inhibitors: design, synthesis, in vitro and in vivo anti-diabetic evaluation” (RSC Med Chem, 2024)
Calls of active or inactive are those of the source. The calls are words filed in the database; no cut-off is given here.

Key:
[1] = Inhibition of porcine pancreatic alpha-amylase using starch as substrate preincubated for 10 min followed by substrate addition and measured after 20 min by absorbance based analysis; set-up: species or system Sus scrofa
Summary of the method: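 Porcine α-amylase (1 U mL⁻¹) pre-incubated with compound 10 min at 25 °C in phosphate buffer pH 6.8. 1% starch added, then 15 min at 37.5 ± 2 °C. Quenched with DNS reagent, heated 70 °C 20 min, diluted with buffer, A540 read, in triplicate. Final concentrations 100–1 μM from DMSO dilutions; IC50 from a linear fit of % inhibition at y = 50.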

[2] = system: PANC-1; test: Cytotoxicity against human PANC-1 cells assessed as inhibition of cell viability at upto 100 uM incubated for 24 hrs by MTT assay; type: toxicity, cell-based; settings: panc-1, 24 h
Summary of the method: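 PANC-1 cells seeded at 9 × 10³ per well, triplicate, 24 h at 37 °C, 5% CO₂. Treated with 5, 10, 20, 40, 60, 80 and 100 μM for another day. MTT (5 mg mL⁻¹ stock) 3 h at 37 °C, plates centrifuged, formazan dissolved in DMSO 30 min dark, A570. Viability compared by one-way ANOVA with Tukey test.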

[3] = system: INS1; test: Cytotoxicity against rat INS1 cells assessed as inhibition of cell viability at upto 100 uM incubated for 24 hrs by MTT assay; type: toxicity, cell-based; settings: ins1, 24 h
Summary of the method: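 INS-1 MTT run as for PANC-1: 20 × 10³ cells per well in triplicate, 24 h at 37 °C/5% CO₂, then 5–100 μM (7 levels) for another day. MTT (5 mg mL⁻¹ stock) 3 h, centrifugation, DMSO solubilisation 30 min in dark, absorbance at 570 nm.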

[4] = system: Rattus norvegicus; test: Antioxidant activity in fasted STZ-induced diabetic Wistar rat model assessed as decrease in high glucose induced ROS production in pancreas by measuring minimum fractional index at 10 mg/kg, po administration for 21 days and measured on day 35; type: functional; settings: time 35 day
Summary of the method: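 Rat pancreas mashed through a 70 μm strainer in FACS buffer. Processed by centrifugation (300 × g and 800 × g, 21 °C), 42% Percoll and 5 min RBC lysis. Cells washed, stained with DCFH-DA, and ROS read on a flow cytometer.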

[5] = system: PANC-1; test: (§1) Anti-diabetic activity against high glucose induced human PANC-1 cells assessed as decrease in glucose induced alpha-glucosidase expression by measuring by measuring minimum fractional index at 5 uM incubated for 23 hrs and measured after 24 hrs by flow cytometric analysis (reference value: 4361 +/- 257.83); type: functional
[6] = system: PANC-1; test: as §1, with “alpha-amylase” for “alpha-glucosidase”, “2887” for “4361”, “95.87)” for “257.83)”; type: functional
[7] = species on record: Rattus norvegicus; test: Anti-diabetic activity in high glucose induced alpha-amylase expression in fasted STZ-induced diabetic Wistar rat model assessed as alpha-glucosidase level in pancreas by measuring minimum fractional index incubated for 23 hrs and measured after 24 hrs by flow cytometric analysis (reference value: 3063 + 149.2); type: functional
[8] = system: Rattus norvegicus; test: Anti-diabetic activity against in streptozotocin-induced diabetic Wistar rat model assessed as reduction in blood glucose level at 10 mg/kg, po administered as single dose and measured upto 120 min by oral glucose tolerance test; type: functional, organism-based
Summary of the method: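 Wistar rats fasted 16 h, given a single oral 10 mg kg⁻¹ dose, then oral glucose 2 g kg⁻¹ immediately. Blood glucose taken by tail puncture with a glucometer at 0, 15, 30, 60, 90 and 120 min. Groups compared by ANOVA.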

[9] = Toxicity against STZ-induced diabetic Wistar rat model assessed as body weight loss at 10 mg/kg, po measured on day 14; type: organism-based; settings: in vivo, 336 h, time 14 day
Summary of the method: (§2)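 STZ given on day 1; oral treatment started day 14, with vehicle 0.5% CMC in controls. Six groups: normal, vehicle, STZ, STZ + two test compounds, STZ + pioglitazone. Blood glucose (tail puncture, glucometer) and body weight recorded on days 1, 4, 14 and 35. One-way ANOVA.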

[10] = system: Rattus norvegicus; test: Antidiabetic activity against streptozotocin-induced Wistar rat assessed as increase in serum amylase level at 10 mg/kg, po administered for 21 days measured on day 35 by ELISA analysis; type: functional, organism-based; settings: time 35.0 day
Summary of the method: (§3)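 STZ-diabetic Wistar rats in six groups (normal, vehicle 0.5% CMC oral, STZ, STZ + test compounds, STZ + pioglitazone); oral treatment started day 14 after STZ on day 1. Markers measured in serum, pancreatic homogenate or whole blood, as named in each line. Groups compared by one-way ANOVA.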

[11] = system: Rattus norvegicus; test: Antidiabetic activity against streptozotocin-induced Wistar rat assessed as increase in PPAR-gamma level at 10 mg/kg, po administered for 21 days measured on day 35 by ELISA analysis; type: functional, organism-based; settings: time 35.0 day; summary of the method: as §3
[12] = system: Rattus norvegicus; test: Antidiabetic activity against streptozotocin-induced Wistar rat assessed as decrease in total cholesterol at 10 mg/kg, po administered for 21 days measured on day 35; type: functional, organism-based; settings: time 35.0 day; summary of the method: as §3
[13] = system: Rattus norvegicus; test: Antidiabetic activity against streptozotocin-induced Wistar rat assessed as increase BUN level in serum at 10 mg/kg, po administered for 21 days measured on day 35; type: functional, organism-based; settings: time 35.0 day; summary of the method: as §3
[14] = system: Rattus norvegicus; test: Antidiabetic activity against streptozotocin-induced Wistar rat assessed as change in uric acid level at 10 mg/kg, po administered for 21 days measured on day 35; type: functional, organism-based; settings: time 35.0 day; summary of the method: as §3
[15] = system: Rattus norvegicus; test: Antidiabetic activity against streptozotocin-induced Wistar rat assessed as increase creatinine level in serum at 10 mg/kg, po administered for 21 days measured on day 35; type: functional, organism-based; settings: time 35.0 day; summary of the method: as §3
[16] = system: Rattus norvegicus; test: Antidiabetic activity against streptozotocin-induced Wistar rat assessed as increase in serum SGOT level at 10 mg/kg, po administered for 21 days measured on day 35; type: functional, organism-based; settings: time 35.0 day; summary of the method: as §3
[17] = system: Rattus norvegicus; test: Antidiabetic activity against STZ-induced oxidative stress in Wistar rats model assessed as reduction malondialdehyde level in pancreatic tissue at 10 mg/kg, po administered for 21 days measured on day 35; type: functional, organism-based; settings: time 35.0 day; summary of the method: as §3
[18] = species on record: Rattus norvegicus; test: Anti-inflammatory activity in STZ-induced diabetic Wistar rat model assessed as […] level in serum by ELISA method; type: functional, organism-based; summary of the method: as §3
[19] = species on record: Rattus norvegicus; test: Anti-diabetic activity against STZ-induced diabetic Wistar rat model assessed as increase increase in number of eosinophils level; type: functional, organism-based; summary of the method: as §3
[20] = species on record: Rattus norvegicus; test: Anti-diabetic activity against STZ-induced diabetic Wistar rat model assessed as increase increase in number of lymphocytes level; type: functional, organism-based; summary of the method: as §3
[21] = species on record: Rattus norvegicus; test: Anti-diabetic activity against STZ-induced diabetic Wistar rat model assessed as increase increase in number of monocytes level; type: functional, organism-based; summary of the method: as §3
[22] = species on record: Rattus norvegicus; test: Anti-diabetic activity against STZ-induced diabetic Wistar rat model assessed as increase increase in number of total red blood cell count level; type: functional, organism-based; summary of the method: as §3
[23] = species on record: Rattus norvegicus; test: Anti-diabetic activity against STZ-induced diabetic Wistar rat model assessed as increase increase in number of white blood cell count level; type: functional, organism-based; summary of the method: as §3
[24] = system: Rattus norvegicus; test: Anti-diabetic activity against in streptozotocin-induced diabetic Wistar rat model assessed as reduction in blood glucose level at 10 mg/kg, po administered for 21 days measured on day 35 by tail puncture method; type: functional, organism-based; settings: time 35.0 day; summary of the method: as §2
[25] = species on record: Rattus norvegicus; test: Anti-inflammatory activity in STZ-induced diabetic Wistar rat model assessed as decrease in IL-1beta level in blood by ELISA method
[26] = target: alpha-glucosidase (Saccharomyces cerevisiae); test: Inhibition of Saccharomyces cerevisiae alpha-glucosidase using 4-nitrophenyl-alpha-D-glucopyranoside as substrate incubated with compound for 15 to 20 min by absorbance based analysis
[27] = system: Rattus norvegicus; test: Antidiabetic activity against STZ-induced oxidative stress in Wistar rats model assessed as increase in SOD level in pancreatic tissue at 10 mg/kg, po administered for 21 days measured on day 35 by absorbance based UV-spectroscopic analysis; settings: time 35.0 day

Q: Which IC50 [1] does the source give for `C#CCOc1ccc(/C=C2\SC(=O)N(Cc3cccc([N+](=O)[O-])c3)C2=O)cc1OCC` here?
A: 9.2 µM

Q: What about the Activity [2] of the same compound?
A: Non-toxic

Q: And the Activity [3]?
A: Non-toxic

Q: And the Activity_index [4]?
A: 164

Q: And the Activity_index [5]?
A: 752

Q: And the Activity_index [6]?
A: 109

Q: What about the Activity index [7] of the same compound?
A: 2540

Q: And the Activity [8]?
A: Active

Q: And the Activity [9]?
A: Toxic

Q: And the Activity [10]?
A: inactive

Q: What about the Activity [11] of the same compound?
A: Active

Q: And the Activity [12]?
A: Active

Q: And the Activity [13]?
A: Active

Q: What about the Activity [14] of the same compound?
A: Active

Q: What about the Activity [15] of the same compound?
A: Active

Q: What about the Activity [16] of the same compound?
A: Active

Q: And the Activity [17]?
A: Active

Q: What about the Activity [18] of the same compound?
A: Active

Q: And the Activity [19]?
A: Active

Q: And the Activity [20]?
A: Active

Q: What about the Activity [21] of the same compound?
A: Active

Q: What about the Activity [22] of the same compound?
A: Active

Q: And the Activity [23]?
A: Active

Q: What about the Activity [24] of the same compound?
A: Active

Q: What about the Activity [25] of the same compound?
A: Active

Q: And the IC50 [26]?
A: 5.15 µM

Q: What about the Activity [27] of the same compound?
A: Active

Q: Which results are given for `C=CCOc1ccc(/C=C2\SC(=O)N(Cc3cccc([N+](=O)[O-])c3)C2=O)cc1OCC`?
A: IC50 [1]: 17.1 µM; Activity [2]: Non-toxic; Activity [3]: Non-toxic; Activity_index [4]: 674; Activity_index [5]: 2242; Activity_index [6]: 797; Activity index [7]: 132; Activity [8]: Active; Activity [9]: Toxic; Activity [10]: inactive; Activity [11]: Active; Activity [12]: Active; Activity [13]: Active; Activity [14]: Active; Activity [15]: Active; Activity [16]: Active; Activity [17]: Active; Activity [18]: Active; Activity [19]: Active; Activity [20]: Active; Activity [21]: Active; Activity [22]: Active; Activity [23]: Active; Activity [24]: Active; Activity [25]: Active; IC50 [26]: 9.8 µM; Activity [27]: Active
